These results are taken from ChEMBL document CHEMBL4196164, “Tariquidar-Related Chalcones and Ketones as ABCG2 Modulators” (ACS Med Chem Lett, 2018).

A word on the inhibition: it is the relative decrease from the control value, in per cent. One may read the IC50 as the point on the concentration scale where inhibition reaches its midpoint.

The target in series [1] is ABCB1 (Homo sapiens, UniProt P08183). Kind of series: Inhibition of ABCB1 in human KBV1 cells at 10 uM measured after 10 mins by calcein-AM dye based fluorescence assay relative to 10 uM tariquidar. Type of series: cell-based. The conditions noted are these: probe calcein-AM.
Series [2] addresses T1, Broad substrate specificity ATP-binding cassette transporter ABCG2 (Homo sapiens, UniProt Q9UNQ0).
T1 sequence (Q9UNQ0 whole entry): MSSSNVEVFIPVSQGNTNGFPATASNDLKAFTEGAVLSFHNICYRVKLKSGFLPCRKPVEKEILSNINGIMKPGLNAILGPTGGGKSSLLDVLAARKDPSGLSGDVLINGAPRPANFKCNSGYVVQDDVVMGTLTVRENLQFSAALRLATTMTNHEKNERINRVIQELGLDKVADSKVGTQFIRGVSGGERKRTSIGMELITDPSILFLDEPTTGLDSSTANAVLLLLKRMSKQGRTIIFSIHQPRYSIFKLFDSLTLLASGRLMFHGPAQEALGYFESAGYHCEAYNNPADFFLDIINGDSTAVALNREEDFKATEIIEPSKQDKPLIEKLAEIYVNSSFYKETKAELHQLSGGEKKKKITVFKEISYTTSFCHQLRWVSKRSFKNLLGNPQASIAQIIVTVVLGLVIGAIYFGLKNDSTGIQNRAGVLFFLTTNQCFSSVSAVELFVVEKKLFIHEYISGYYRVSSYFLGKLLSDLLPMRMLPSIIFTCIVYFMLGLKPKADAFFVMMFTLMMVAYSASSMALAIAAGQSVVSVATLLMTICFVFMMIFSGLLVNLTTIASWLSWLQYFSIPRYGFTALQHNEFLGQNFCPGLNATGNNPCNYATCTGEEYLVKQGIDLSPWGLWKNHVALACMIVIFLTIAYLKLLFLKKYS
Nature of the series: Inhibition of ABCG2 in human MCF7/Topo cells after 2 hrs by Hoechst 33342 staining based fluorescence assay. Type of series: cell-based. The method, boiled down: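 ABCG2-overexpressing MCF-7/Topo cells, Hoechst 33342 accumulation in microplate format; inhibition expressed relative to 10 μM FTC (100%). Relative IC50 taken as the midpoint between lower and upper plateaus of each compound's own concentration–response curve, from four-parameter fit; mean ± SEM of three independent experiments in triplicate.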

The target in series [3] is ABCC1 (Homo sapiens, UniProt P33527). Kind of series: Inhibition of human ABCC1 expressed in MDCK2 cells at 10 uM after 60 mins by calcein-AM dye based fluorescence assay relative to 30 uM reversan. Type of series: cell-based. The note with it: MDCK2 cells that express human ABCC1, probe calcein-AM.
The nature of series [4]: Stability of the compound in DMEM measured over 24 hrs by HPLC analysis. Type of series: physicochemical. The method, boiled down: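 Compounds incubated in assay medium (DMEM with 10% fetal calf serum) at 37 °C; aliquots analysed by HPLC over 24 h for cleavage or degradation products.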
In series [5] the target is T2, ABCG2 (Homo sapiens, UniProt Q9UNQ0).
T2 sequence (Q9UNQ0 whole entry): T1 sequence (Q9UNQ0 whole entry)
Nature of the series: Inhibition of ABCG2 in human MCF7/Topo cells at 100 uM after 2 hrs by Hoechst 33342 staining based fluorescence assay relative to 10 uM FTC. The conditions noted are these: probe Hoechst 33342, read-out: Imax. Type of series: cell-based. The method, boiled down: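 Hoechst 33342 microplate assay in ABCG2-overexpressing MCF-7/Topo cells; maximal inhibitory effect taken as inhibition at the highest concentration (100 μM) of compound, expressed relative to the inhibition from 10 μM FTC set as 100%.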

Series [6] concerns the target T1, Broad substrate specificity ATP-binding cassette transporter ABCG2. Kind of series: Inhibition of ABCG2 (unknown origin) expressed in HEK293 cells assessed as reduction in mitoxantrone efflux measured after 30 mins by fluorescence assay. Type of series: cell-based.
The nature of series [7]: Cytotoxicity against human MCF7/Topo cells at 0.1 to 10 uM measured up to 120 hrs by crystal violet staining based assay. Type of series: cell-based. The method, boiled down:
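Kinetic chemosensitivity assay on proliferating ABCG2-overexpressing MCF-7/Topo cells under long-term exposure at 100 nM, 1, 3 and 10 μM; 100 nM vinblastine as positive control, DMSO vehicle as negative control; growth curves followed over time.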

Series [8] addresses T1, Broad substrate specificity ATP-binding cassette transporter ABCG2. Nature of the series: Inhibition of ABCG2 (unknown origin) expressed in MDCK2 cells incubated for 30 mins measured at 60 secs interval for 120 mins by Hoechst 33342 staining based fluorescence assay. Type of series: cell-based.

Chain of ABCB1 (P08183 whole entry): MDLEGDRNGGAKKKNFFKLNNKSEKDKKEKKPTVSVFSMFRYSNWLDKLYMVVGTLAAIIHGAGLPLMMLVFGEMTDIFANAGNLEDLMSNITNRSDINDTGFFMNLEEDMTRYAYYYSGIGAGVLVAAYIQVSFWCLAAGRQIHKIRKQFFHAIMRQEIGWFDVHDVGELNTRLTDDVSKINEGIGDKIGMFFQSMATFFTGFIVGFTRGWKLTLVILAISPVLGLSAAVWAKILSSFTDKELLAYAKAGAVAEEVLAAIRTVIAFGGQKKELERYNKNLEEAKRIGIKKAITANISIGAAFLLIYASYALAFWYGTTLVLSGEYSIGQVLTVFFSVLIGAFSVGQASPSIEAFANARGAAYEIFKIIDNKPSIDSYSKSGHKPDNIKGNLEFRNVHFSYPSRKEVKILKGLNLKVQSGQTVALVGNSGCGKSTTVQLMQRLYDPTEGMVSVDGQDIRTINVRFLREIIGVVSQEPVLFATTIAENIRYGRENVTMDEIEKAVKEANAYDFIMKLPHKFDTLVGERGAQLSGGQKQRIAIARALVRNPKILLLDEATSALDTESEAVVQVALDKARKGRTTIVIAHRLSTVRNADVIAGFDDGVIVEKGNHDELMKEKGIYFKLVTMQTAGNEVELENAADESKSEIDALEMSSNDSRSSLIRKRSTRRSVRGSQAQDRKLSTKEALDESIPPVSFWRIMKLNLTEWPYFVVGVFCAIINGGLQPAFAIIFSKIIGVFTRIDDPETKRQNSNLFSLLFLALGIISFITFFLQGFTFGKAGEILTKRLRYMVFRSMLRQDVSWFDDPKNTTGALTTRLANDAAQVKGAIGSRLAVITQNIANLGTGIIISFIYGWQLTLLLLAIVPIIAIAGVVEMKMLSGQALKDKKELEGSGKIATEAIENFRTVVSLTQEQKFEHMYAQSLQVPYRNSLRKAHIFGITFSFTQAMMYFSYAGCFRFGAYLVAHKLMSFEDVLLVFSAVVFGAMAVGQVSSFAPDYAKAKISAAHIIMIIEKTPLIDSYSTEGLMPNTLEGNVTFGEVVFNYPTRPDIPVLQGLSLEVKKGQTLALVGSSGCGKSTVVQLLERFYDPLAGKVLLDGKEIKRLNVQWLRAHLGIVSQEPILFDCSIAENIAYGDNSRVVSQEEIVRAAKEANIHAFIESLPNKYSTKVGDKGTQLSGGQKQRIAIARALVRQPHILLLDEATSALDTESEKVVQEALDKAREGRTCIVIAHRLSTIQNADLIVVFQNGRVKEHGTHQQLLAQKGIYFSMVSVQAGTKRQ
Chain of ABCC1 (P33527 whole entry): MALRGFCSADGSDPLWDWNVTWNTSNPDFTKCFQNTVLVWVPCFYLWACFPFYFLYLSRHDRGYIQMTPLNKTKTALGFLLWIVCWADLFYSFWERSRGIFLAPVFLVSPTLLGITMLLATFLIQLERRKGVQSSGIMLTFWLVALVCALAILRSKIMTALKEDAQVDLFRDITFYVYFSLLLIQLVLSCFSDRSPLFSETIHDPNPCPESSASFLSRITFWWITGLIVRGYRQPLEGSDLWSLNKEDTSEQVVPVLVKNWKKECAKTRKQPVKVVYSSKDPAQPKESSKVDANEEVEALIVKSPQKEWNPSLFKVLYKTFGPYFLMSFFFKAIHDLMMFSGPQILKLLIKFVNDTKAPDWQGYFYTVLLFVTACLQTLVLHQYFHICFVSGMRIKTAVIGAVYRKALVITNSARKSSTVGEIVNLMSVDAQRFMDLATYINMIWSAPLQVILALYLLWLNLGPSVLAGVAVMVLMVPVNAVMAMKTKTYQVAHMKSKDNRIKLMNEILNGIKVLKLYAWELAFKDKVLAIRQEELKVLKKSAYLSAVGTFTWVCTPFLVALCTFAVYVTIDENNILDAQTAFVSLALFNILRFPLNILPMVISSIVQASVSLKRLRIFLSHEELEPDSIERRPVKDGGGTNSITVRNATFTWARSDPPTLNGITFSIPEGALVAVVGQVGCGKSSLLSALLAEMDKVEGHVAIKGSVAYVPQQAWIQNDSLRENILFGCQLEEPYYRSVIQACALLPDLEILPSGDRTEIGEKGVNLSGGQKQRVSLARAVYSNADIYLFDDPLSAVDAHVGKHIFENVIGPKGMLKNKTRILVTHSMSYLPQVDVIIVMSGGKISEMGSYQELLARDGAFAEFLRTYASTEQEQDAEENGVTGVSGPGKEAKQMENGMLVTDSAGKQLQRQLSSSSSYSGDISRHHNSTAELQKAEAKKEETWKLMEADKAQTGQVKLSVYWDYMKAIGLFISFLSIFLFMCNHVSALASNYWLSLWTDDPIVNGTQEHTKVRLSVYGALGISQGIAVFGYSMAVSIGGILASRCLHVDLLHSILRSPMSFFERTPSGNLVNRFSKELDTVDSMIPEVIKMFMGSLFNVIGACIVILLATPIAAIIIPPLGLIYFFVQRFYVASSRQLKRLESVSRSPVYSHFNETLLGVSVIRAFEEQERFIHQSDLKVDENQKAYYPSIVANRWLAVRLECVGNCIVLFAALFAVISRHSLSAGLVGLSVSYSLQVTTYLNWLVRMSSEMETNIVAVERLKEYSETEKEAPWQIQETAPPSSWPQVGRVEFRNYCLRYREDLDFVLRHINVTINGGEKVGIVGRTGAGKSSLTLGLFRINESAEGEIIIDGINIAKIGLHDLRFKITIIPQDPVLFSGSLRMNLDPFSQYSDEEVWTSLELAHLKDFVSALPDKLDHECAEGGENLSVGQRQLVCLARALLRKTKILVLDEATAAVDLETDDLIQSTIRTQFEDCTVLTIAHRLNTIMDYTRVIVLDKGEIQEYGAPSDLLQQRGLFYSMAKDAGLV

With `COCCOCCOCCOc1cc2c(cc1OC)CCN(CCOc1ccc(/C=C/C(=O)c3cccc(NC(=O)c4ccc5ccccc5n4)c3)cc1)C2`, the inhibition at 10 min, 10 µM in series [1] was less than 25%. Moreover, the IC50 in series [2] was found to be 2830 nM. For the same compound, the inhibition at 1 h, 10 µM in series [3] was less than 25%. In series [4], the Stability entry is “Stable”. For the same compound, the Emax at 2 h, 100 µM in series [5] stood at 81%.
Take `COc1cc(OC)c(C(=O)/C=C/c2ccc3nccnc3c2)cc1OC`: the IC50 in series [6] came out at 1400 nM.
With `COCCOc1cc2c(cc1OC)CCN(CC(=O)c1ccc(C)c(NC(=O)c3ccc4ccccc4n3)c1)C2`, the inhibition at 10 min, 10 µM in series [1] was less than 25%. The compound further came in with an IC50 in series [2] of 23200 nM. In addition, the inhibition at 1 h, 10 µM in series [3] is less than 25%. Moreover, the Stability result in series [4] was “Stable”. Further, the Emax at 2 h, 100 µM in series [5] worked out at 79%.
As to `COc1cc2c(cc1OC)CN(CCOc1ccc(/C=C/C(=O)c3ccc(C)c(NC(=O)c4ccc5ccccc5n4)c3)cc1)CC2`, the inhibition at 10 min, 10 µM in series [1] is less than 25%. Moreover, in series [7], the Activity entry is given as “Dose-dependent effect”. In series [2], this compound had an IC50 of 880 nM. Besides, in series [3], the inhibition at 1 h, 10 µM is less than 25%. Moreover, the Stability entry in series [4] was “Stable”. Moreover, the Emax at 2 h, 100 µM in series [5] is 86%.
Consider `COc1cc2c(cc1OC)CN(CC(=O)c1ccc(C)c(NC(=O)c3ccc4ccccc4n3)c1)CC2`, for which the inhibition at 10 min, 10 µM in series [1] was less than 25%. In series [2], the IC50 was 8760 nM. In addition, the inhibition at 1 h, 10 µM in series [3] was less than 25%. Besides, the Stability result in series [4] is “Stable”. For the same compound, in series [5], the Emax at 2 h, 100 µM was 77%.
Regarding `COCCOCCOCCOc1cc2c(cc1OC)CCN(CC(=O)c1cccc(NC(=O)c3ccc4ccccc4n3)c1)C2`, the inhibition at 10 min, 10 µM in series [1] is less than 25%. The compound also had an IC50 in series [2] of 1130 nM. Also, the inhibition at 1 h, 10 µM in series [3] was less than 25%. Besides, the Stability entry in series [4] is recorded as “Stable”. Besides, the Emax at 2 h, 100 µM in series [5] was 47%.
Consider `COCCOc1cc2c(cc1OC)CCN(CCOc1ccc(/C=C/C(=O)c3ccc(C)c(NC(=O)c4ccc5ccccc5n4)c3)cc1)C2`, for which the inhibition at 10 min, 10 µM in series [1] is less than 25%. Also, in series [2], the IC50 worked out at 1550 nM. The inhibition at 1 h, 10 µM in series [3] was less than 25%. The Stability result in series [4] is listed as “Stable”. Moreover, the Emax at 2 h, 100 µM in series [5] is 97%.
With `COc1cc2c(cc1OC)CN(CC(=O)c1cccc(NC(=O)c3ccc4ccccc4n3)c1)CC2`, the inhibition at 10 min, 10 µM in series [1] was less than 25%. This compound yielded an IC50 in series [2] of 6730 nM. For the same compound, the inhibition at 1 h, 10 µM in series [3] was less than 25%. Further, the Stability result in series [4] is given as “Stable”. Besides, the Emax at 2 h, 100 µM in series [5] is 77%.
Consider `COCCOc1cc2c(cc1OC)CCN(CCOc1ccc(/C=C/C(=O)c3cccc(NC(=O)c4ccc5ccccc5n4)c3)cc1)C2`, for which, in series [1], the inhibition at 10 min, 10 µM is less than 25%. The half-maximal inhibitory concentration (IC50) in series [2] amounted to 2130 nM. Further, the inhibition at 1 h, 10 µM in series [3] is less than 25%. Also, the Stability result in series [4] is on record as “Stable”. Moreover, the Emax at 2 h, 100 µM in series [5] is 72%.
On to `COc1cc2c(cc1OC)CN(CCOc1ccc(/C=C/C(=O)c3cccc(NC(=O)c4ccc5ccccc5n4)c3)cc1)CC2`, for which the inhibition at 10 min, 10 µM in series [1] is less than 25%. This compound also showed an IC50 in series [2] of 4080 nM. Further, the inhibition at 1 h, 10 µM in series [3] was less than 25%. Further, in series [4], the Stability result is “Stable”. In addition, the Emax at 2 h, 100 µM in series [5] was determined as 79%.
Take `COCCOc1cc2c(cc1OC)CCN(CC(=O)c1cccc(NC(=O)c3ccc4ccccc4n3)c1)C2`: the inhibition at 10 min, 10 µM in series [1] was less than 25%. Moreover, the half-inhibitory concentration (IC50) in series [2] was 14400 nM. The inhibition at 1 h, 10 µM in series [3] was less than 25%. For the same compound, in series [4], the Stability result is listed as “Stable”. The Emax at 2 h, 100 µM in series [5] was 55%.
As to `COc1ccc(/C=C/C(=O)c2ccccc2NC(=O)c2cccs2)cc1OC`, the IC50 in series [8] turned out to be 501 nM.
In the case of `COCCOCCOCCOc1cc2c(cc1OC)CCN(CC(=O)c1ccc(C)c(NC(=O)c3ccc4ccccc4n3)c1)C2`, the inhibition at 10 min, 10 µM in series [1] is less than 25%. Moreover, in series [7], the Activity entry is “Non-Toxic”. Moreover, in series [2], the IC50 was 6650 nM. Moreover, the inhibition at 1 h, 10 µM in series [3] is less than 25%. Moreover, the Stability result in series [4] is “Stable”. For the same compound, the Emax at 2 h, 100 µM in series [5] came out at 86%.
In the case of `COCCOCCOCCOc1cc2c(cc1OC)CCN(CCOc1ccc(/C=C/C(=O)c3ccc(C)c(NC(=O)c4ccc5ccccc5n4)c3)cc1)C2`, the inhibition at 10 min, 10 µM in series [1] was less than 25%. Besides, the IC50 in series [2] stood at 2720 nM. For the same compound, the inhibition at 1 h, 10 µM in series [3] was less than 25%. Also, in series [4], the Stability result is reported as “Stable”. In addition, in series [5], the Emax at 2 h, 100 µM came to 111%.
